Reference: ChEMBL document CHEMBL1138528, “Discovery of tetrasubstituted imidazolines as potent and selective neuropeptide Y Y5 receptor antagonists: reduced human ether-a-go-go related gene potassium channel binding affinity and potent antiobesity effect” (J Med Chem, 2009)
Each block holds one molecule with its values, some of them ahead of it. The source made the active and inactive calls. The rule behind the calls is not given here.

Columns and labels:
[1] = Plasma concentration in Sprague-Dawley rat at 10 mg/kg, po after 2 hrs; format: ADME, organism-based; set-up: dose 10 mg/kg, route oral
In short: (§1)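 Male SD rats (7-10 weeks, 200-400 g) dosed orally at 10 mg/kg in 0.5% methylcellulose; at 2 h aortic blood taken under isoflurane. Plasma, brain homogenate (sonicated in water) and CSF deproteinized with 3-fold ethanol plus internal standard, -20 °C 20 min, centrifuged; LC/MS/MS with relative calibration curve. Mean, n = 2-3.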

[2] = target: T1, Neuropeptide Y receptor type 5 (Homo sapiens, UniProt Q15761); experiment: Displacement of [125I]PYY from human recombinant neuropeptide Y5 receptor expressed in mouse LMtk- cells; format: cell-based
T1 sequence (Q15761 whole entry): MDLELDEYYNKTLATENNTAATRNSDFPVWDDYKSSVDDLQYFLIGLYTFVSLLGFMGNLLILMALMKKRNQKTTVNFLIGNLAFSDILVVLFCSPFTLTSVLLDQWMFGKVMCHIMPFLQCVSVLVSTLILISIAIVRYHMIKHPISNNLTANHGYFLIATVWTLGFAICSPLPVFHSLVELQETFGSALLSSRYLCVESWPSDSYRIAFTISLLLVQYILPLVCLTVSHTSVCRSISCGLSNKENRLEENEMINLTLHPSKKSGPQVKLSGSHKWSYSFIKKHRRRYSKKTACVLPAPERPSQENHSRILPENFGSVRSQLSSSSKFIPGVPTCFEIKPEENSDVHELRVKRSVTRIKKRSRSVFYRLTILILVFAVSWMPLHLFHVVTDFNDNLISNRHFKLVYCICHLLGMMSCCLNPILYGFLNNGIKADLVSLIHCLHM

[3] = (§2) Drug level in Sprague-Dawley rat cerebrospinal fluid at 10 mg/kg, po after 2 hrs; format: ADME, organism-based; set-up: dose 10 mg/kg, route oral; settings: Sprague-Dawley, cerebrospinal fluid, read-out: Drug uptake; in short: as §1
[4] = target: Voltage-gated inwardly rectifying potassium channel KCNH2 (Homo sapiens, UniProt Q12809);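 also: radioligand displacement binding to human ERG expressed in HEK293 cells, using a [35S]-labelled spiro-benzopyran-piperidine methanesulfonamide as the displaced ligand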
Voltage-gated inwardly rectifying potassium channel KCNH2, sequence (Q12809 whole entry): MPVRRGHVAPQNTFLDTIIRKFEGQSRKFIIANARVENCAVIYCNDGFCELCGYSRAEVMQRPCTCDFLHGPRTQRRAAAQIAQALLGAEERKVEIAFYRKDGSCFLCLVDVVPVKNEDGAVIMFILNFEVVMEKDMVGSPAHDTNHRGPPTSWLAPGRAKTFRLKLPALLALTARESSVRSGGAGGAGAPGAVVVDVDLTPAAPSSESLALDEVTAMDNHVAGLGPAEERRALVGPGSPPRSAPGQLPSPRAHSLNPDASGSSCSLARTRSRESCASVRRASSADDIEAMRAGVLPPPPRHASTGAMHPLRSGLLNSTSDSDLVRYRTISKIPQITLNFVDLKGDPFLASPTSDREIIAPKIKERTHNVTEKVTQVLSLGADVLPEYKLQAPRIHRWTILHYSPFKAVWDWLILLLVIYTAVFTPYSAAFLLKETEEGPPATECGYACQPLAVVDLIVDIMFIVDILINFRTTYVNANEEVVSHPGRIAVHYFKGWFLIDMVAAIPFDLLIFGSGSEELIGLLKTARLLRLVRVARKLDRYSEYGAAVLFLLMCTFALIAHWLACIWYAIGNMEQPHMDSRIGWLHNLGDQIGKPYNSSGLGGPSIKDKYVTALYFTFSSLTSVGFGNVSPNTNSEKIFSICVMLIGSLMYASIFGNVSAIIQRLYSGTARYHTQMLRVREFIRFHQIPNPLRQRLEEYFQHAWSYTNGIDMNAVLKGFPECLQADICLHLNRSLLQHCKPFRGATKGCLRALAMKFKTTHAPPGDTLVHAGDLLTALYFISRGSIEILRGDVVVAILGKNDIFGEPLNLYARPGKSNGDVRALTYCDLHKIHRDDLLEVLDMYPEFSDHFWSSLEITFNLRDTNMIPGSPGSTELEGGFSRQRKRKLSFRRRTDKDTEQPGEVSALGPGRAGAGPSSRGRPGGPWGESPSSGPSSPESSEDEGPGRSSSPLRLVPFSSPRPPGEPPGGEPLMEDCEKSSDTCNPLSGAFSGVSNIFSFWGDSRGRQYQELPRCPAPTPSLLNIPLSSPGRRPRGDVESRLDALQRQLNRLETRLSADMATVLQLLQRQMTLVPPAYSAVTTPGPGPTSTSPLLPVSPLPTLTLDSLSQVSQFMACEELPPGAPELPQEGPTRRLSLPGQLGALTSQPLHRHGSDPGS

[5] = Octanol-water distribution coefficient, log D at pH 7.4; format: physicochemical
[6] = system: Brain; experiment: Drug level in Sprague-Dawley rat brain at 10 mg/kg, po after 2 hrs; format: ADME, organism-based; set-up: dose 10 mg/kg, route oral; settings: in vivo; in short: as §1
[7] = Metabolic stability in rat hepatocytes assessed as hepatic clearance by serum incubation method; format: ADME, cell-based, Liver, Hepatocyte
[8] = Ratio of drug level from brain to plasma in Sprague-Dawley rat at 10 mg/kg, po after 2 hrs; format: ADME, organism-based; set-up: dose 10 mg/kg, route oral; in short: as §1
[9] = Ratio of drug level from cerebrospinal fluid to brain in Sprague-Dawley rat at 10 mg/kg, po after 2 hrs; format: ADME, organism-based, CSF/Brain; set-up: dose 10 mg/kg, route oral; settings: in vivo
[10] = AUC (0 to infinity) in Sprague-Dawley rat at 1 mg/kg, po administered as single dose; format: ADME, organism-based; set-up: time infinity, dose 1 mg/kg, route oral; settings: plasma
[11] = Volume of distribution at steady state in Sprague-Dawley rat at 1 mg/kg, iv and 1 mg/kg, po administered as single dose; format: ADME, organism-based; settings: in vivo, read-out: Vdss
[12] = target: T2, Neuropeptide Y receptor type 1 (Homo sapiens, UniProt P25929); experiment: Binding affinity to human neuropeptide Y1 receptor
T2 sequence (P25929 whole entry): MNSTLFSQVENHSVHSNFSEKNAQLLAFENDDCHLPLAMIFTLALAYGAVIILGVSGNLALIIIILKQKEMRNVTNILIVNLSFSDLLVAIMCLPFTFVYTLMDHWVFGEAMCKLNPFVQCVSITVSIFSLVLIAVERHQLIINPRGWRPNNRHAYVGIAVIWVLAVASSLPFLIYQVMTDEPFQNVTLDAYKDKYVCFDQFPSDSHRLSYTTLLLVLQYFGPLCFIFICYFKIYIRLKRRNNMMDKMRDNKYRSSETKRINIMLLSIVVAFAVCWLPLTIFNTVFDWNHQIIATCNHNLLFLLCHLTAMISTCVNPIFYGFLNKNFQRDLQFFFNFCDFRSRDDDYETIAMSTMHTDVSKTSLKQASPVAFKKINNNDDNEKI

[13] = system: Mus musculus; experiment: Reduction in body weight in moderately high fat diet-induced obese Y5 receptor-deficient mouse model at 3 mg/kg, po BID 15 days; format: functional, organism-based; set-up: dose 3 mg/kg
[14] = Cmax in Beagle dog at 2 mg/kg, iv; format: ADME, organism-based, Canis lupus familiaris; set-up: dose 2 mg/kg, route intravenous; settings: in vivo
[15] = Bioavailability in Sprague-Dawley rat at 1 mg/kg, iv and 1 mg/kg, po administered as single dose; format: ADME, organism-based; settings: in vivo
[16] = system: Mus musculus; experiment: Reduction in body weight in moderately high fat diet-induced obese C57BL/6J mouse model at 10 mg/kg, po qid for 5 days followed by BID for 15 days; format: functional, organism-based; set-up: dose 10 mg/kg
[17] = Volume of distribution at steady state in rhesus monkey at 1 mg/kg, po and 0.3 mg/kg, iv administered as single dose; format: ADME, organism-based, Macaca mulatta; settings: in vivo, read-out: Vdss
[18] = system: Cerebrospinal fluid; experiment: as §2; format: ADME, organism-based; set-up: dose 10 mg/kg, route oral; settings: in vivo, 2 h; in short: as §1
[19] = system: Rattus norvegicus; experiment: Inhibition of D-[Trp34]NPY-induced acute food intake in Sprague-Dawley rat at 1 mg/kg, po pretreated 2 hrs prior to D-[Trp34]NPY challenge measured after 2 hrs; format: functional
In short: (§3)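 SD rats (10-15 weeks) with stereotaxic third-ventricle cannula, tested ≥1 wk post-surgery in light cycle. Oral dose in 0.5% methylcellulose, then 2 h later D-Trp34NPY 1 µg/0.4 µL in aCSF into third ventricle; food intake over 2 h. Mean ± SEM, n = 5-9; Dunnett's test versus agonist-only group.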

[20] = system: Canis familiaris; experiment: Cardiotoxicity in Beagle dog assessed as adverse events at 2 mg/kg, iv; format: toxicity, organism-based, Canis lupus familiaris; set-up: dose 2 mg/kg, route intravenous; settings: in vivo
[21] = system: Canis familiaris; experiment: Cardiotoxicity in Beagle dog assessed as change in cardiac output pressure at 5 mg/kg, iv; format: toxicity, organism-based, Canis lupus familiaris, Heart; set-up: dose 5 mg/kg, route intravenous; settings: in vivo
[22] = system: Canis familiaris; experiment: Cardiotoxicity in Beagle dog assessed as change in mean arterial pressure at 5 mg/kg, iv; format: toxicity, organism-based, Canis lupus familiaris, Artery; set-up: dose 5 mg/kg, route intravenous; settings: in vivo
[23] = Cmax in rhesus monkey at 1 mg/kg, po and 0.3 mg/kg, iv administered as single dose; format: ADME, organism-based, Macaca mulatta; settings: in vivo
[24] = system: Canis familiaris; experiment: Cardiotoxicity in Beagle dog assessed as change in left ventricular systolic pressure at 5 mg/kg, iv; format: toxicity, organism-based, Canis lupus familiaris, Heart left ventricle; set-up: dose 5 mg/kg, route intravenous; settings: in vivo
[25] = system: Rattus norvegicus; experiment: Inhibition of D-[Trp34]NPY-induced acute food intake in Sprague-Dawley rat at 0.3 mg/kg, po pretreated 2 hrs prior to D-[Trp34]NPY challenge measured after 2 hrs; format: functional; in short: as §3
[26] = system: Canis familiaris; experiment: Cardiotoxicity in Beagle dog assessed as change in femoral blood flow at 5 mg/kg, iv; format: toxicity, organism-based, Canis lupus familiaris; set-up: dose 5 mg/kg, route intravenous; settings: in vivo
[27] = system: Canis familiaris; experiment: Cardiotoxicity in Beagle dog assessed as change in cardiac contractility pressure at 5 mg/kg, iv; format: toxicity, organism-based, Canis lupus familiaris, Heart; set-up: dose 5 mg/kg, route intravenous; settings: in vivo
[28] = system: Mus musculus; experiment: Reduction in body weight in moderately high fat diet-induced obese C57BL/6J mouse model at 3 mg/kg, po qid for 5 days followed by BID for 15 days; format: functional, organism-based; set-up: dose 3 mg/kg
[29] = target: Neuropeptide Y receptor type 4 (Homo sapiens, UniProt P50391); experiment: Binding affinity to human neuropeptide Y4 receptor
Neuropeptide Y receptor type 4, sequence (P50391 whole entry): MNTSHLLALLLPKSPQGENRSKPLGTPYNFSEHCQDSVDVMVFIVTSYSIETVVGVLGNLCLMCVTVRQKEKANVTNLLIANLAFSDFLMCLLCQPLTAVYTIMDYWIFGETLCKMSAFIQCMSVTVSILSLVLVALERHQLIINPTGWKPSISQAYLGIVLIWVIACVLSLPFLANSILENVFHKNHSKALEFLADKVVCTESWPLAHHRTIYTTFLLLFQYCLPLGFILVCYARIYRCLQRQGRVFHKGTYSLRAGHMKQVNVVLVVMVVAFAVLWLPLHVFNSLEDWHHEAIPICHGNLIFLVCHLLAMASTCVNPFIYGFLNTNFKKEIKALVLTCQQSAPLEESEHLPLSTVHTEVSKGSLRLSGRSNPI

[30] = Cmax in Beagle dog at 5 mg/kg, iv; format: ADME, organism-based, Canis lupus familiaris; set-up: dose 5 mg/kg, route intravenous; settings: in vivo
[31] = Cmax in Sprague-Dawley rat at 1 mg/kg, iv and 1 mg/kg, po administered as single dose; format: ADME, organism-based; settings: in vivo
[32] = Plasma clearance in Sprague-Dawley rat plasma at 1 mg/kg, iv administered as single dose; format: ADME, organism-based; set-up: dose 1 mg/kg, route intravenous
[33] = Bioavailability in rhesus monkey at 1 mg/kg, po and 0.3 mg/kg, iv administered as single dose; format: ADME, organism-based, Macaca mulatta; settings: in vivo
[34] = Plasma clearance in rhesus monkey plasma at 0.3 mg/kg, iv administered as single dose; format: ADME, organism-based, Macaca mulatta; set-up: dose 0.3 mg/kg, route intravenous
[35] = AUC (0 to infinity) in rhesus monkey at 1 mg/kg, po administered as single dose; format: ADME, organism-based, Macaca mulatta; set-up: dose 1 mg/kg, route oral, time infinity; settings: plasma
[36] = system: Canis familiaris; experiment: Cardiotoxicity in Beagle dog assessed as prolongation of QTc interval at 5 mg/kg, iv; format: toxicity, organism-based, Canis lupus familiaris; set-up: dose 5 mg/kg, route intravenous; settings: in vivo
[37] = system: Rattus norvegicus; experiment: Inhibition of D-[Trp34]NPY-induced acute food intake in Sprague-Dawley rat at 0.1 mg/kg, po pretreated 2 hrs prior to D-[Trp34]NPY challenge measured after 2 hrs; format: functional; in short: as §3
[38] = target: T3, Neuropeptide Y receptor type 2 (Homo sapiens, UniProt P49146); experiment: Binding affinity to human neuropeptide Y2 receptor
T3 sequence (P49146 whole entry): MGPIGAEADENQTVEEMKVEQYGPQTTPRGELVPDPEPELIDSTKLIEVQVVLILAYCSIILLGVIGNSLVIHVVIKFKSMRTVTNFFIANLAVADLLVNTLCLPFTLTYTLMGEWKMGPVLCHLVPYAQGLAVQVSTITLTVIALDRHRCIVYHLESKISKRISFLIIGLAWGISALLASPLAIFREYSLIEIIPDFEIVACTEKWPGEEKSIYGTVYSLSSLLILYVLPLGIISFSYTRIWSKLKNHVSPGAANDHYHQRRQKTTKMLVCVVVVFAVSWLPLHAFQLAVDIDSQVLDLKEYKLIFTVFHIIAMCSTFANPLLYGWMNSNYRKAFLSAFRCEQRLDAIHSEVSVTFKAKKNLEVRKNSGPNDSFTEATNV

concentration at 2 h [1]: 3700 nM | Ki [2]: 0.001 µM | concentration at 2 h [3]: 220 nM | logD [5]: 3.2 | Drug uptake [6]: 3.2 nmol/g | CLhep predicted [7]: 13 mL/min/kg | Kp at 2 h [8]: 0.9 | Ratio [9]: 0.069
SMILES: C[C@@H]1NC(c2ccnc(C#N)c2)=N[C@@]1(c1ccc(F)cc1)c1ccc(F)nc1
IC50 [4]: > 10 µM

concentration at 2 h [1]: 4400 nM | Ki [2]: 0.0032 µM | concentration at 2 h [3]: 460 nM | logD [5]: 2.9 | Drug uptake [6]: 5.3 nmol/g | CLhep predicted [7]: 12 mL/min/kg | Kp at 2 h [8]: 1.2 | Ratio [9]: 0.087
SMILES: C[C@@H]1NC(c2cncc(C#N)c2)=N[C@@]1(c1ccc(F)cc1)c1ccc(F)nc1
IC50 [4]: > 10 µM

AUC(0-inf) [10]: 1.8 µM·h | Vd [11]: 6.2 L/kg | concentration at 2 h [1]: 2600 nM | IC50 [12]: > 10 µM | Cmax [14]: 12000 nM | bioavailability [15]: 77% | Vd [17]: 4.4 L/kg | Drug uptake [18]: 0.21 µM | logD [5]: 3.2 | Cmax [23]: 590 nM | Drug uptake [6]: 7 nmol/g | IC50 [29]: > 10 µM | CLhep predicted [7]: 18 mL/min/kg | Cmax [30]: 25000 nM | Kp at 2 h [8]: 2.7 | Cmax [31]: 500 nM | clearance [32]: 20 mL/min/kg | bioavailability [33]: 76% | clearance [34]: 8 mL/min/kg | AUC(0-inf) [35]: 4.6 µM·h | IC50 [38]: > 10 µM
SMILES: C[C@@H]1NC(c2cc(C#N)ccn2)=N[C@@]1(c1ccc(F)cc1)c1ccc(F)nc1
Activity [13]: inactive | Activity [16]: Active | inhibition in vivo at 1 mg/kg [19]: 93% | Activity [20]: Non-toxic | Activity [21]: 46% | Activity [22]: 28% | Activity [24]: 29% | inhibition in vivo at 0.3 mg/kg [25]: 54% | Activity [26]: -32% | Activity [27]: 50% | Activity [28]: Active | Activity [36]: 7% | inhibition in vivo at 0.1 mg/kg [37]: 5%

concentration at 2 h [1]: 1100 nM | Ki [2]: 0.003 µM | concentration at 2 h [3]: 57 nM | logD [5]: 3.4 | Drug uptake [6]: 2.3 nmol/g | CLhep predicted [7]: 11 mL/min/kg | Kp at 2 h [8]: 2.1 | Ratio [9]: 0.025
SMILES: N#Cc1ccnc(C2=NC(c3ccc(F)cc3)(c3ccc(F)cc3)[C@H](CO)N2)c1
IC50 [4]: 6.1 µM
